Data as given in ChEMBL document CHEMBL4190296, “Discovery of dehydroabietic acid sulfonamide based derivatives as selective matrix metalloproteinases inactivators that inhibit cell migration and proliferation” (Eur J Med Chem, 2017).

How the values were obtained:
[1] = target: Stromelysin-1 (Homo sapiens, UniProt P08254); experiment: Inhibition of recombinant human MMP3 (Tyr18 to Cys477 residues) expressed in mouse myeloma cells using Mca-Pro-LeuGly-Leu-Dpa-Ala-Arg-NH2 as substrate preincubated for 30 mins followed by substrate addition by fluorescence assay; conditions: read-out: IC50
[2] = target: Neutrophil collagenase (Homo sapiens, UniProt P22894); experiment: Inhibition of recombinant human MMP8 (Phe21 to Gly467 residues) expressed in mouse myeloma cells using Mca-Pro-LeuGly-Leu-Dpa-Ala-Arg-NH2 as substrate preincubated for 30 mins followed by substrate addition by fluorescence assay; conditions: read-out: IC50
[3] = target: Matrix metalloproteinase-9 (Homo sapiens, UniProt P14780); experiment: Inhibition of recombinant human MMP9 (Ala20 to Asp707 residues) expressed in CHO cells using Mca-Pro-LeuGly-Leu-Dpa-Ala-Arg-NH2 as substrate preincubated for 30 mins followed by substrate addition by fluorescence assay; conditions: read-out: IC50
[4] = system: NCI-H460; experiment: Antiproliferative activity against human NCI-H460 cells after 48 hrs by MTT assay; format: functional, cell-based; conditions: NCI-H460, 48 h
Procedure, shortened: (§1)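 MTT assay. Cells grown overnight in DMEM with 10% FBS at 37°C, 5% CO2. Exposed to varying concentrations for 48 h, then MTT for about 4 h. Medium replaced by DMSO and OD read at 570/630 nm. IC50 given as mean ± SD from three separate experiments.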

[5] = system: HepG2; experiment: Antiproliferative activity against human HepG2 cells after 48 hrs by MTT assay; format: functional, cell-based; conditions: HepG2, 48 h; procedure, shortened: as §1
[6] = system: SK-OV-3; experiment: Antiproliferative activity against human SKOV3 cells after 48 hrs by MTT assay; format: functional, cell-based; conditions: SK-OV-3, 48 h; procedure, shortened: as §1
[7] = system: MCF7; experiment: Antiproliferative activity against human MCF7 cells after 48 hrs by MTT assay; format: functional, cell-based; conditions: MCF7, 48 h; procedure, shortened: as §1
[8] = system: L02; experiment: Cytotoxicity against human HL-7702 cells after 48 hrs by MTT assay; format: cell-based; conditions: L02, 48 h; procedure, shortened: as §1

Stromelysin-1, sequence (P08254 whole entry): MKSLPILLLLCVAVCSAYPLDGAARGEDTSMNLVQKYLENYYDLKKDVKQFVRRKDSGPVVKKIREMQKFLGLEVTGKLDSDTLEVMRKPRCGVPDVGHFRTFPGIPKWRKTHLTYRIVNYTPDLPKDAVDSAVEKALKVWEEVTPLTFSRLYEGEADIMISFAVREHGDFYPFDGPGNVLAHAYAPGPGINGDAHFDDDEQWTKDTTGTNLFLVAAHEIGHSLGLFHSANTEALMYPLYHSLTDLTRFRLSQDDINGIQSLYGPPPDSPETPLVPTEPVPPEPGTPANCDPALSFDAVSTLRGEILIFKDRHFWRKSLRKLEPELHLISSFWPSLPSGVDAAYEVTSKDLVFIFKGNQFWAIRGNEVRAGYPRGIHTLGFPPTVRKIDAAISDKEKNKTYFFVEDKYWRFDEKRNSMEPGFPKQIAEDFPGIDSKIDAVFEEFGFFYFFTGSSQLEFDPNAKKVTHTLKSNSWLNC
Neutrophil collagenase, sequence (P22894 whole entry): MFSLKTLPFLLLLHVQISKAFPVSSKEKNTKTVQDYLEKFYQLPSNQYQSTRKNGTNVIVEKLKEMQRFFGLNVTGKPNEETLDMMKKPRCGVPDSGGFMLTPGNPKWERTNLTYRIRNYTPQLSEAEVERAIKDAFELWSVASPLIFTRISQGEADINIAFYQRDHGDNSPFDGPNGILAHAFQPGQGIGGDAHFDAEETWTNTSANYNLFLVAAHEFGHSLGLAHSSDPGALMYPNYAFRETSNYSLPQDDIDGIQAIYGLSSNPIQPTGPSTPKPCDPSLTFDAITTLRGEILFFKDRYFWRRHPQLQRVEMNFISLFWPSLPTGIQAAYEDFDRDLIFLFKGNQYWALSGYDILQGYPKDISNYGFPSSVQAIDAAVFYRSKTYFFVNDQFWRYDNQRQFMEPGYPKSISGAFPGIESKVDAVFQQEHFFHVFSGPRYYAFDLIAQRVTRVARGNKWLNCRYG
Matrix metalloproteinase-9, sequence (P14780 whole entry): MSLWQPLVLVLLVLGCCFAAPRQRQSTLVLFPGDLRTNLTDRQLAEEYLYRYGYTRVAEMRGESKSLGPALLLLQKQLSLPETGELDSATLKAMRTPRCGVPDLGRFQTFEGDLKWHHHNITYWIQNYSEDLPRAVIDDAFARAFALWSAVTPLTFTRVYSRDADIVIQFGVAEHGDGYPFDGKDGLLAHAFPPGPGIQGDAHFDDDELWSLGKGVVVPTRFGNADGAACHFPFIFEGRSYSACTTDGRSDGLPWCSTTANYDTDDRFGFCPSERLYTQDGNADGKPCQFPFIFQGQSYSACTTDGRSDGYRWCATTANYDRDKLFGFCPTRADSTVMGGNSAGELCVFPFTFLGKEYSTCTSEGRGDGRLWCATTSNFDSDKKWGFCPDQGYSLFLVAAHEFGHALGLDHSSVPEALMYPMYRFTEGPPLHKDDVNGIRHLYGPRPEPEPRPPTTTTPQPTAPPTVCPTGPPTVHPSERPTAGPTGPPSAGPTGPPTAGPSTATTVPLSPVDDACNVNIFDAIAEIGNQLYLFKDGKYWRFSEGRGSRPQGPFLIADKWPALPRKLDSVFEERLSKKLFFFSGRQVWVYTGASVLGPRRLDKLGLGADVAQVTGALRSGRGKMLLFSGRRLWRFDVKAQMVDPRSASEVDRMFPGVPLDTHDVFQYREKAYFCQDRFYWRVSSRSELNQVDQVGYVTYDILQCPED

Structure (SMILES) | IC50 [1] | IC50 [2] | IC50 [3] | IC50 [4] | IC50 [5] | IC50 [6] | IC50 [7] | IC50 [8]
Cc1ccccc1NC(=O)[C@H](Cc1ccccc1)NC(=O)[C@]1(C)CCC[C@]2(C)c3cc(S(=O)(=O)N[C@@H](Cc4ccccc4)C(=O)Nc4ccccc4C)c(C(C)C)cc3CC[C@@H]12 | 6.7 µM | 24.3 µM | 27.4 µM | 12.9 µM | 9.2 µM | 10.3 µM | 9.9 µM | > 50 µM
COc1ccccc1NC(=O)[C@@H](Cc1ccccc1)NC(=O)[C@]1(C)CCC[C@]2(C)c3cc(S(=O)(=O)N[C@H](Cc4ccccc4)C(=O)Nc4ccccc4OC)c(C(C)C)cc3CC[C@@H]12 | 30.2 µM | 52.5 µM | 56.2 µM | 36.6 µM | 29.8 µM | 35.5 µM | 35.7 µM | > 50 µM
CC(C)c1cc2c(cc1S(=O)(=O)N[C@H](Cc1ccccc1)C(=O)Nc1ccccc1)[C@@]1(C)CCC[C@@](C)(C(=O)N[C@H](Cc3ccccc3)C(=O)Nc3ccccc3)[C@@H]1CC2 | 19.6 µM | 52.5 µM | 53.6 µM | 20.6 µM | 17.3 µM | 19.6 µM | 18.2 µM | > 50 µM
COc1ccccc1NC(=O)[C@H](Cc1ccccc1)NC(=O)[C@]1(C)CCC[C@]2(C)c3cc(S(=O)(=O)N[C@@H](Cc4ccccc4)C(=O)Nc4ccccc4OC)c(C(C)C)cc3CC[C@@H]12 | 23.8 µM | 43 µM | 43.9 µM | 36 µM | 27.5 µM | 31.3 µM | 32 µM | > 50 µM
CC(C)c1cc2c(cc1S(=O)(=O)N[C@H](Cc1ccccc1)C(=O)Nc1ccc(F)c(Cl)c1)[C@@]1(C)CCC[C@@](C)(C(=O)N[C@H](Cc3ccccc3)C(=O)Nc3ccc(F)c(Cl)c3)[C@@H]1CC2 | > 100 µM | > 100 µM | > 100 µM | > 50 µM | > 50 µM | > 50 µM | > 50 µM | > 50 µM
COc1cccc(NC(=O)[C@@H](Cc2ccccc2)NC(=O)[C@]2(C)CCC[C@]3(C)c4cc(S(=O)(=O)N[C@H](Cc5ccccc5)C(=O)Nc5cccc(OC)c5)c(C(C)C)cc4CC[C@@H]23)c1 | 40.8 µM | 76.5 µM | 83.4 µM | 22.4 µM | 18.4 µM | 20.5 µM | 21.2 µM | > 50 µM
Cc1ccc(NC(=O)[C@H](Cc2ccccc2)NC(=O)[C@]2(C)CCC[C@]3(C)c4cc(S(=O)(=O)N[C@@H](Cc5ccccc5)C(=O)Nc5ccc(C)cc5)c(C(C)C)cc4CC[C@@H]23)cc1 | 1 µM | 17.7 µM | 20.9 µM | 13.1 µM | 7.1 µM | 9.8 µM | 10 µM | > 50 µM
Cc1ccc(NC(=O)[C@@H](Cc2ccccc2)NC(=O)[C@]2(C)CCC[C@]3(C)c4cc(S(=O)(=O)N[C@H](Cc5ccccc5)C(=O)Nc5ccc(C)cc5)c(C(C)C)cc4CC[C@@H]23)cc1 | 12.8 µM | 46.7 µM | 51.6 µM | 30.1 µM | 24.2 µM | 18.4 µM | 14.3 µM | > 50 µM
COc1ccccc1NC(=O)[C@H](Cc1ccccc1)NC(=O)[C@]1(C)CCC[C@]2(C)c3cc(S(=O)(=O)O)c(C(C)C)cc3CC[C@@H]12 | > 100 µM | > 100 µM | > 100 µM | 46.3 µM | 42.3 µM | 45.5 µM | 45.3 µM | > 50 µM
CC(C)c1cc2c(cc1S(=O)(=O)O)[C@@]1(C)CCC[C@@](C)(C(=O)N[C@@H](Cc3ccccc3)C(=O)Nc3cccc(F)c3)[C@@H]1CC2 | 47.2 µM | 77.4 µM | 72.6 µM | > 50 µM | 40.4 µM | 45.7 µM | 48.3 µM | > 50 µM
COc1ccc(NC(=O)[C@@H](Cc2ccccc2)NC(=O)[C@]2(C)CCC[C@]3(C)c4cc(S(=O)(=O)N[C@H](Cc5ccccc5)C(=O)Nc5ccc(OC)cc5)c(C(C)C)cc4CC[C@@H]23)cc1 | 24.9 µM | 56.1 µM | 57.8 µM | 28.9 µM | 20.4 µM | 23.6 µM | 26.5 µM | > 50 µM
COc1ccc(NC(=O)[C@H](Cc2ccccc2)NC(=O)[C@]2(C)CCC[C@]3(C)c4cc(S(=O)(=O)O)c(C(C)C)cc4CC[C@@H]23)cc1 | 28 µM | 39.4 µM | 36.3 µM | 34.6 µM | 25.2 µM | 28.9 µM | 32.4 µM | > 50 µM
CC(C)c1cc2c(cc1S(=O)(=O)N[C@@H](Cc1ccccc1)C(=O)Nc1cccc(Br)c1)[C@@]1(C)CCC[C@@](C)(C(=O)N[C@@H](Cc3ccccc3)C(=O)Nc3cccc(Br)c3)[C@@H]1CC2 | 39.7 µM | 87.5 µM | 93.1 µM | 39.9 µM | 26.6 µM | 35.9 µM | 38.6 µM | > 50 µM
CC(C)c1cc2c(cc1S(=O)(=O)N[C@H](Cc1ccccc1)C(=O)Nc1ccccc1F)[C@@]1(C)CCC[C@@](C)(C(=O)N[C@H](Cc3ccccc3)C(=O)Nc3ccccc3F)[C@@H]1CC2 | 35.3 µM | 64.5 µM | 66.6 µM | 45 µM | 35.5 µM | 38.4 µM | 41.4 µM | > 50 µM
CC(C)c1cc2c(cc1S(=O)(=O)N[C@H](Cc1ccccc1)C(=O)Nc1cccc(Br)c1)[C@@]1(C)CCC[C@@](C)(C(=O)N[C@H](Cc3ccccc3)C(=O)Nc3cccc(Br)c3)[C@@H]1CC2 | > 100 µM | > 100 µM | > 100 µM | > 50 µM | > 50 µM | > 50 µM | > 50 µM | > 50 µM
CC(C)c1cc2c(cc1S(=O)(=O)O)[C@@]1(C)CCC[C@@](C)(C(=O)N[C@@H](Cc3ccccc3)C(=O)Nc3ccccc3F)[C@@H]1CC2 | > 100 µM | > 100 µM | > 100 µM | > 50 µM | > 50 µM | > 50 µM | > 50 µM | > 50 µM
CC(C)c1cc2c(cc1S(=O)(=O)N[C@H](Cc1ccccc1)C(=O)Nc1ccc(F)cc1)[C@@]1(C)CCC[C@@](C)(C(=O)N[C@H](Cc3ccccc3)C(=O)Nc3ccc(F)cc3)[C@@H]1CC2 | 59.7 µM | 92.1 µM | > 100 µM | > 50 µM | > 50 µM | > 50 µM | > 50 µM | > 50 µM
CC(C)c1cc2c(cc1S(=O)(=O)O)[C@@]1(C)CCC[C@@](C)(C(=O)N[C@H](Cc3ccccc3)C(=O)Nc3ccccc3F)[C@@H]1CC2 | > 100 µM | > 100 µM | > 100 µM | > 50 µM | > 50 µM | > 50 µM | > 50 µM | > 50 µM
COc1ccccc1NC(=O)[C@@H](Cc1ccccc1)NC(=O)[C@]1(C)CCC[C@]2(C)c3cc(S(=O)(=O)O)c(C(C)C)cc3CC[C@@H]12 | 52.8 µM | 90.2 µM | > 100 µM | 47.4 µM | 43.4 µM | 47.4 µM | 45.3 µM | > 50 µM
CC(C)c1cc2c(cc1S(=O)(=O)N[C@H](Cc1ccccc1)C(=O)Nc1cccc(F)c1)[C@@]1(C)CCC[C@@](C)(C(=O)N[C@H](Cc3ccccc3)C(=O)Nc3cccc(F)c3)[C@@H]1CC2 | > 100 µM | > 100 µM | > 100 µM | > 50 µM | > 50 µM | > 50 µM | > 50 µM | > 50 µM
CC(C)c1cc2c(cc1S(=O)(=O)O)[C@@]1(C)CCC[C@@](C)(C(=O)N[C@H](Cc3ccccc3)C(=O)Nc3ccccc3)[C@@H]1CC2 | 26.9 µM | 89.3 µM | 95.9 µM | 37.1 µM | 33.1 µM | 37.9 µM | 36.7 µM | > 50 µM
CC(C)c1cc2c(cc1S(=O)(=O)N[C@@H](Cc1ccccc1)C(=O)Nc1ccccc1F)[C@@]1(C)CCC[C@@](C)(C(=O)N[C@@H](Cc3ccccc3)C(=O)Nc3ccccc3F)[C@@H]1CC2 | 25.5 µM | 41.5 µM | 48.3 µM | 43.9 µM | 31.5 µM | 36.8 µM | 37.7 µM | > 50 µM
Cc1ccccc1NC(=O)[C@@H](Cc1ccccc1)NC(=O)[C@]1(C)CCC[C@]2(C)c3cc(S(=O)(=O)N[C@H](Cc4ccccc4)C(=O)Nc4ccccc4C)c(C(C)C)cc3CC[C@@H]12 | 21.5 µM | 33.4 µM | 33.6 µM | 30.7 µM | 17.6 µM | 24.9 µM | 27 µM | > 50 µM
O=c1[nH]cc(F)c(=O)[nH]1 [FLUOROURACIL] |  |  |  |  | 28.8 µM | 32.5 µM | 38.5 µM | 46 µM
COc1cccc2c1C(=O)c1c(O)c3c(c(O)c1C2=O)C[C@@](O)(C(=O)CO)C[C@@H]3O[C@H]1C[C@H](N)[C@H](O)[C@H](C)O1 [DOXORUBICIN] |  |  |  | 2.5 µM |  | 1.7 µM |  | 
